Test results reported in ChEMBL document CHEMBL4330063, “New naphthopyran analogues of LY290181 as potential tumor vascular-disrupting agents” (Eur J Med Chem, 2019).
Calls of active or inactive are those of the source. No cut-off for these calls is given here.

Key:
HT-29 [1] = test: Cell cycle arrest in human HT-29 cells assessed as accumulation of cells at S phase at 350 nM after 24 hrs by propidium iodide staining-based flow cytometric analysis (reference value: 12.3 +/- 0.4%); assay type: functional
HT-29 [2] = test: Cell cycle arrest in human HT-29 cells assessed as accumulation of cells at sub G1 phase at 100 nM after 24 hrs by propidium iodide staining-based flow cytometric analysis (reference value: 1.2 +/- 0.3%); assay type: functional
518A2 [3] = test: Effect on F-actin in human 518A2 cells assessed as thick stress fibers formation at 100 nM after 3 hrs by DAPI staining-based fluorescence microscopic analysis; assay type: cell-based
Summary of the method: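 518A2 melanoma cells were treated with 100 nM for 3 h. Filamentous actin was fluorescence-labelled, nuclei were counterstained with DAPI, and the cells were imaged by fluorescence microscopy. Images come from two independent experiments.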

HT-29 [4] = test: Cell cycle arrest in human HT-29 cells assessed as accumulation of cells at sub G1 phase at 250 nM after 24 hrs by propidium iodide staining-based flow cytometric analysis (reference value: 1.2 +/- 0.3%); assay type: functional
518A2 [5] = test: Induction of apoptosis in human 518A2 cells at 100 nM after 24 hrs by TUNEL assay relative to control; assay type: functional
HT-29 [6] = test: Cell cycle arrest in human HT-29 cells assessed as accumulation of cells at G1 phase at 250 nM after 24 hrs by propidium iodide staining-based flow cytometric analysis (reference value: 75.1 +/- 1.1%); assay type: functional
[7] = Antiproliferative activity against human KB-V1/Vbl cells after 72 hrs by MTT assay; assay type: functional, cell-based
Summary of the method: (§1)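 MTT read-out after 72 h of continuous exposure. Viability is expressed as percentage of viable cells relative to untreated controls. IC50 comes from dose-response curves. Values are means±SD of four independent experiments (two for some entries). DMSO was below 1%, with vehicle controls at equal DMSO. Precipitation was excluded spectrometrically and microscopically.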

Chorioallantoic membrane [8] = test: Antiangiogenic activity in Leghorn chicken embryo chorioallantoic membrane assessed as reduction in diameter of main blood vessel at 5 nmol after 24 hrs by light microscopic analysis; assay type: functional, tissue-based; settings: Gallus gallus
Summary of the method: (§2)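 Fertilized chicken eggs, CAM assay. Compound was applied topically into a small silicon foil ring placed on the CAM. The membrane and its extraembryonal blood vessels were monitored over 24 h, with observations at 6 h and 24 h post application.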

[9] = Antiproliferative activity against human MCF7/Topo cells after 72 hrs by MTT assay; assay type: functional, cell-based; summary of the method: as §1
HT-29 [10] = test: Cell cycle arrest in human HT-29 cells assessed as accumulation of cells at G1 phase at 350 nM after 24 hrs by propidium iodide staining-based flow cytometric analysis (reference value: 75.1 +/- 1.1%); assay type: functional
HT-29 [11] = test: Cell cycle arrest in human HT-29 cells assessed as accumulation of cells at G2/M phase at 100 nM after 24 hrs by propidium iodide staining-based flow cytometric analysis (reference value: 11.4 +/- 1.4%); assay type: functional
A2780 [12] = test: Antivascular activity against human A2780 cells xenografted in nude mouse assessed as tumor discoloration at 200 mg/kg administered on every other day and measured after 24 hrs; assay type: functional, organism-based; settings: in the assay text read “administered as single dose” for “administered on every other day”
Summary of the method: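 Mice bore A2780 tumor xenografts. Compound was formulated in tween80/ethanol (1:1) and injected as single doses. Tumors were inspected for discoloration as a sign of vascular disruption, and treated tumors were examined histologically for hemorrhage and necrosis.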

A2780 [13] = test: Antiproliferative activity against human A2780 cells after 72 hrs by SRB assay; assay type: functional, cell-based; settings: A2780, 72 h
Summary of the method: (§3)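 Ovarian A2780 and cisplatin-resistant A2780cis cells were exposed for 72 h and stained with SRB. IC50 comes from dose-response curves, as means±SD of three independent experiments. Final DMSO was below 1%, with matched vehicle controls.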

[14] = Antiproliferative activity against human A2780cis cells after 72 hrs by SRB assay; assay type: functional, cell-based; summary of the method: as §3
HT-29 [15] = test: Cell cycle arrest in human HT-29 cells assessed as accumulation of cells at S phase at 250 nM after 24 hrs by propidium iodide staining-based flow cytometric analysis (reference value: 12.3 +/- 0.4%); assay type: functional
EA.hy 926 [16] = test: Cytotoxicity against human EAhy926 cells at 100 nM after 24 hrs by MTT assay relative to control; assay type: cell-based; settings: ea.hy 926, 24 h, 0.1 µM
Chorioallantoic membrane [17] = test: Antiangiogenic activity in Leghorn chicken embryo chorioallantoic membrane assessed as reduction in blood vessel area at 5 nmol after 6 hrs by light microscopic analysis relative to control; assay type: functional, tissue-based; parameters: scale not given: the % may be the effect or the level left; settings: Gallus gallus
Summary of the method: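 The CAM assay was run with topical application into a silicon foil ring atop the CAM of fertilized chicken eggs. Area covered by blood vessels was quantified by fractal analysis relative to control.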

PANC-1 = test: Antiproliferative activity against human PANC1 cells after 72 hrs by MTT assay; assay type: functional, cell-based; settings: PANC-1, 72 h; summary of the method: as §1
HT-29 [18] = test: Cell cycle arrest in human HT-29 cells assessed as accumulation of cells at sub G1 phase at 350 nM after 24 hrs by propidium iodide staining-based flow cytometric analysis (reference value: 1.2 +/- 0.3%); assay type: functional
HT-29 [19] = test: Cell cycle arrest in human HT-29 cells assessed as accumulation of cells at G2/M phase at 250 nM after 24 hrs by propidium iodide staining-based flow cytometric analysis (reference value: 11.4 +/- 1.4%); assay type: functional
Tubulin (Homo sapiens) = Tubulin (Homo sapiens) (UniProt P68371+Q9H4B7+P0DPH7+P68366+Q13509+Q71U36+P04350+Q3ZCM7+P07437+P68363+Q9BQE3+Q6PEY2+Q13885+Q9BVA1+Q9BUF5); test: Induction of microtubule disruption in human 518A2 cells at 100 nM after 3 hrs by DAPI staining-based fluorescence microscopic analysis; assay type: cell-based
Summary of the method: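 Microtubule organization in 518A2 melanoma cells was checked by tubulin immunofluorescence staining after 3 h exposure to 100 nM, with DAPI as the nuclear counterstain. Images come from two independent experiments.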

EA.hy 926 [20] = test: Antiangiogenic activity against human EAhy926 cells assessed as inhibition of tube formation on matrigel at 100 nM after 24 hrs by light microscopic analysis; assay type: functional, cell-based
Summary of the method: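 Ea.Hy926 endothelial hybrid cells were seeded on matrigel with compound and examined for tubular/cord-like network formation versus untreated controls. Viability under the same conditions was checked in parallel by MTT to exclude cytotoxic effects.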

Chorioallantoic membrane [21] = test: Antiangiogenic activity in Leghorn chicken embryo chorioallantoic membrane assessed as disruption of smaller blood vessels at 5 nmol after 6 hrs by light microscopic analysis; assay type: functional, tissue-based; settings: Gallus gallus; summary of the method: as §2
EA.hy 926 [22] = test: Antiproliferative activity against human EAhy926 cells after 72 hrs by MTT assay; assay type: functional, cell-based; settings: EA.hy 926, 72 h; summary of the method: as §1
DLD-1 = test: Antiproliferative activity against human DLD1 cells after 72 hrs by MTT assay; assay type: functional, cell-based; settings: DLD-1, 72 h; summary of the method: as §1
518A2 [23] = test: Antiproliferative activity against human 518A2 cells after 72 hrs by MTT assay; assay type: functional, cell-based; settings: for IC50: 518A2, 72 h; summary of the method: as §1
HT-29 [24] = test: Cell cycle arrest in human HT-29 cells assessed as accumulation of cells at G2/M phase at 350 nM after 24 hrs by propidium iodide staining-based flow cytometric analysis (reference value: 11.4 +/- 1.4%); assay type: functional
Chorioallantoic membrane [25] = test: Antiangiogenic activity in Leghorn chicken embryo chorioallantoic membrane assessed as induction of hemorrhages at 5 nmol after 6 hrs by light microscopic analysis; assay type: functional, tissue-based; settings: Gallus gallus; summary of the method: as §2
Chorioallantoic membrane [26] = test: Antiangiogenic activity in Leghorn chicken embryo chorioallantoic membrane assessed as disruption of smaller blood vessels at 5 nmol after 24 hrs by light microscopic analysis; assay type: functional, tissue-based; settings: Gallus gallus; summary of the method: as §2
HT-29 [27] = test: Cell cycle arrest in human HT-29 cells assessed as accumulation of cells at G1 phase at 100 nM after 24 hrs by propidium iodide staining-based flow cytometric analysis (reference value: 75.1 +/- 1.1%); assay type: functional
HT-29 [28] = test: Cell cycle arrest in human HT-29 cells assessed as accumulation of cells at S phase at 100 nM after 24 hrs by propidium iodide staining-based flow cytometric analysis (reference value: 12.3 +/- 0.4%); assay type: functional
Chorioallantoic membrane [29] = test: Antiangiogenic activity in Leghorn chicken embryo chorioallantoic membrane assessed as induction of hemorrhages at 5 nmol after 24 hrs by light microscopic analysis; assay type: functional, tissue-based; settings: Gallus gallus; summary of the method: as §2
518A2 [30] = test: Antimigratory activity against human 518A2 cells at 50 nM after 48 hrs by wound healing assay; assay type: functional, cell-based
HT-29 [31] = test: Antiproliferative activity against human HT-29 cells after 72 hrs by MTT assay; assay type: functional, cell-based; settings: HT-29, 72 h; summary of the method: as §1
Chorioallantoic membrane [32] = test: Antiangiogenic activity in Leghorn chicken embryo chorioallantoic membrane assessed as effect on blood vessel length at 5 nmol after 6 hrs by light microscopic analysis; assay type: functional, tissue-based; settings: Gallus gallus; summary of the method: as §2
[33] = Solubility in tween80/ethanol (1:1) solution; assay type: physicochemical
HCT-116 = test: Antiproliferative activity against human HCT116 cells after 72 hrs by MTT assay; assay type: functional, cell-based; settings: HCT-116, 72 h; summary of the method: as §1
Tubulin (Sus scrofa) = Tubulin (Sus scrofa) (UniProt P02554+P02550); test: Inhibition of porcine brain tubulin polymerization at 10 uM after 2 hrs relative to control
Sequence of Tubulin (Sus scrofa) (P02550 whole entry, looked up): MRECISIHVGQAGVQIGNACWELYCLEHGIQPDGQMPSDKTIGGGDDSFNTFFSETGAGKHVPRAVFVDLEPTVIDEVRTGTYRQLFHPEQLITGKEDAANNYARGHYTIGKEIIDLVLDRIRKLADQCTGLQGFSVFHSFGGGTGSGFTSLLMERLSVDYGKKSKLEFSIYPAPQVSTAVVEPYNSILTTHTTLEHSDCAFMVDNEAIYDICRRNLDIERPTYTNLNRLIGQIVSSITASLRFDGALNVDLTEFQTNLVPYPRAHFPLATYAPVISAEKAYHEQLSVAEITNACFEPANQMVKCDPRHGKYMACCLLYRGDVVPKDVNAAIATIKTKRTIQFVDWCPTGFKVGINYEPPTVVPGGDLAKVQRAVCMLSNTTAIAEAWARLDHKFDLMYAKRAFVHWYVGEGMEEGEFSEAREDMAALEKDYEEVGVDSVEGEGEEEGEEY
Sequence of Tubulin (Sus scrofa) (P02554 whole entry, looked up): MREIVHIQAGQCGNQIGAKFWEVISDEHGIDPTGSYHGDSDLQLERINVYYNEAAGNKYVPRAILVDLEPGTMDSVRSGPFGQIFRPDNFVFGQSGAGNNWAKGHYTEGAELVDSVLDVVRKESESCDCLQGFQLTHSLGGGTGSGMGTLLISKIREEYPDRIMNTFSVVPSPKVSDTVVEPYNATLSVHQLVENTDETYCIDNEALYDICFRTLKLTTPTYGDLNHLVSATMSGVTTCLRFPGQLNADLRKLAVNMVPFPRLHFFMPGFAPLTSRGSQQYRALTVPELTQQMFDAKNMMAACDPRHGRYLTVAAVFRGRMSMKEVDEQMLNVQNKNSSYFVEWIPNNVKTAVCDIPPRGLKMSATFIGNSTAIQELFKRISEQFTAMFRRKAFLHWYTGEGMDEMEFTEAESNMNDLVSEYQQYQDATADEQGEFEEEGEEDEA
Summary of the method: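 In a brief single-concentration run, purified tubulin polymerization was measured at 10 µM and expressed as percent of vehicle-treated controls.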

SMILES	Activity (HT-29 [1]) [%]	Activity (HT-29 [2]) [%]	Activity (HT-29 [4]) [%]	Activity (HT-29 [6]) [%]	IC50 [7] [nM]	IC50 [9] [nM]	Activity (HT-29 [10]) [%]	Activity (HT-29 [11]) [%]	IC50 (A2780 [13]) [nM]	IC50 [14] [nM]	Activity (HT-29 [15]) [%]	IC50 (PANC-1) [nM]	Activity (HT-29 [18]) [%]	Activity (HT-29 [19]) [%]	IC50 (EA.hy 926 [22]) [nM]	IC50 (DLD-1) [nM]	Activity (518A2 [23])	IC50 (518A2 [23]) [nM]	Activity (HT-29 [24]) [%]	IC50 (HT-29 [31]) [nM]	further results
N#CC1=C(N)Oc2c(ccc3ccccc23)C1c1cccc(C#N)c1 (stereo unspecified)	15.6	4.2	11.8	59.6	< 0.1	0.41	60.5	19.7	14.8	17.9	18.5	< 0.1	10.6	10.1	4.3	2.6	Dose-dependent effect	< 0.1	13.3	110	Activity (518A2 [3]): Active; Activity (518A2 [5]): 69.4%; Activity (Chorioallantoic membrane [8]): Active; Activity (A2780 [12]): inactive; Activity (EA.hy 926 [16]): > 68%; Activity (Chorioallantoic membrane [17]): 56%; Activity (Tubulin (Homo sapiens)): Active; Activity (EA.hy 926 [20]): Active; Activity (Chorioallantoic membrane [21]): Active; Activity (Chorioallantoic membrane [25]): Active; Activity (Chorioallantoic membrane [26]): inactive; Activity (HT-29 [27]): 51%; Activity (HT-29 [28]): 25.1%; Activity (Chorioallantoic membrane [29]): inactive; Activity (518A2 [30]): Active; Activity (Chorioallantoic membrane [32]): Active
COc1c(I)cc(C2C(C#N)=C(N)Oc3c2ccc2ccccc32)cc1I (stereo unspecified)					16.5	22.8			16.4	18.2		13.1			17.9	15	Dose-dependent effect	37.1		45.2	solubility [33]: Insoluble; IC50 (HCT-116): 29.5 nM
N#CC1=C(N)Oc2c(ccc3ccccc23)C1c1ccc(Cl)c(F)c1 (stereo unspecified)	14.9	9.3	25	15.4			21	20.5	48.5	57.3	9.4		27	50.4			Dose-dependent effect	425	34	172	inhibition (Tubulin (Sus scrofa)): 44.1%; Activity (HT-29 [27]): 56%; Activity (HT-29 [28]): 14.7%
